Measurements taken from paper PMC9137328 (Bioorganic chemistry, 2020).
Entries after “also recorded” stand apart in the source; their conditions may differ. Like-named read-outs stand apart in the source and are kept apart here.

Assays:
[1] = biological target: T1, ERRα (Homo sapiens, UniProt P11474); experiment: Cell-based; settings: for ERRα activity (in words): HEK293 co-transfection luciferase
T1 sequence (P11474 1-423): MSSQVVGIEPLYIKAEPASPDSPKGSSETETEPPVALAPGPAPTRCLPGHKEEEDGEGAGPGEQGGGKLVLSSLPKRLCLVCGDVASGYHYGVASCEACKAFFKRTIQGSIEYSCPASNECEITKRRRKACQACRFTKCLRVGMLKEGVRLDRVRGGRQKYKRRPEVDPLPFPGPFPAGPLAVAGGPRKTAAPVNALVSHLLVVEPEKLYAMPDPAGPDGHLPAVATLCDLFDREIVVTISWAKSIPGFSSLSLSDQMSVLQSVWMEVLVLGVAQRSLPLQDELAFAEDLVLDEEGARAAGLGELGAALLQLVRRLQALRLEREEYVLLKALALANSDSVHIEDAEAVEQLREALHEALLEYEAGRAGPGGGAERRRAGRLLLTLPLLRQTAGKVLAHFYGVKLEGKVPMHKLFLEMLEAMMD

[2] = biological target: T2, ERRγ (Homo sapiens, UniProt P62508); experiment: Cell-based; settings: for ERRγ activity (in words): HEK293 co-transfection luciferase
T2 sequence (P62508 1-458): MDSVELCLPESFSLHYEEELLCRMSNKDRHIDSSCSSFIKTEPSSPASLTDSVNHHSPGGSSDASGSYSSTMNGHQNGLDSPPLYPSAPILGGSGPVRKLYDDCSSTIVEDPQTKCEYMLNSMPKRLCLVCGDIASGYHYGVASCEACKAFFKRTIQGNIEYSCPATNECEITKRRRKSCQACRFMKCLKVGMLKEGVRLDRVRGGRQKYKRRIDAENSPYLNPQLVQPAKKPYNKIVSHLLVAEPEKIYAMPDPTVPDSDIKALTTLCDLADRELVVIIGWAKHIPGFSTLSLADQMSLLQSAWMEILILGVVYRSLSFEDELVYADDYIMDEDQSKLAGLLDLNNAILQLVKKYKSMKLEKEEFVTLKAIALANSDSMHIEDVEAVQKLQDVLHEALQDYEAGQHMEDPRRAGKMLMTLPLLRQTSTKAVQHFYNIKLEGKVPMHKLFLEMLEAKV

[3] = tested on: ERR target genes PGC-1α, PGC-1β, CPT1α and PDK4; experiment: Gene expression; type: cell-based, mouse; settings: C2C12 cells, 1 μM of tested compounds, 24 h
Outline: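 Confluent C2C12 myoblasts (DMEM, 10% FBS, 1% L-glutamine; 2.5 million cells per well) were treated 24 h with test compound in DMSO or with DMSO vehicle, in triplicate groups. Total RNA was column-extracted and 1 μg was reverse-transcribed. Transcripts were quantified by SYBR qPCR, with samples run in duplicate. Relative expression was calculated by ΔΔCt against 36b4 as the reference gene.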

[4] = biological target: T3, ERRβ (Homo sapiens, UniProt O95718); experiment: Cell-based co-transfection ERR responsive luciferase reporter assay, ERRβ
T3 sequence (O95718 1-433): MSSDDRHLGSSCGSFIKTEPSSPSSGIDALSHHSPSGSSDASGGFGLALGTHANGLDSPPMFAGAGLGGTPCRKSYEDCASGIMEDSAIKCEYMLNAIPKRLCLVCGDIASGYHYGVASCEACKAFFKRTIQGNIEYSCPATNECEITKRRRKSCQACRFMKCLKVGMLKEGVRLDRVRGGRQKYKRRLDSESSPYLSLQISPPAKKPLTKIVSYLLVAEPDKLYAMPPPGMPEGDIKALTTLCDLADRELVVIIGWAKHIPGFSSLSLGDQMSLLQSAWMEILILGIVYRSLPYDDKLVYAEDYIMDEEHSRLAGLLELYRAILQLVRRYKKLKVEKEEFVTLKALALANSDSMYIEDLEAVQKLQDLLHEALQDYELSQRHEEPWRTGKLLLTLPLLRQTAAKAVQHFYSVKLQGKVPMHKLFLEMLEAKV

[5] = tested on: C2C12 cells; experiment: Cell viability assay, FITC Annexin V/PI flow cytometry; type: cell-based; settings: 1 and 10 μM, 24 h
Outline: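 C2C12 mouse myoblasts were kept in DMEM with 10% FBS and 1% L-glutamine. They were seeded at 2.5 million cells per well and grown 24 h to confluence. Cells were exposed 24 h to test compound in DMSO at 1 or 10 μM, with a DMSO-only control, in triplicate. Harvested cells were stained with FITC-Annexin V and propidium iodide and analysed by flow cytometry for live/dead cells.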

[6] = biological target: T3, ERRβ; settings: cited from earlier work
[7] = biological target: T2, ERRγ; settings: cited from earlier work
[8] = biological target: T1, ERRα; settings: cited from earlier work

## O=C(NN=Cc1ccccc1)c1ccccc1 [Compound 10]
[1]
  ERRα activity (in words): complete loss of activity; also recorded: completely inactive
[2]
  ERRγ activity (in words): complete loss of activity; also recorded: completely inactive

## CN(C)c1ccc(C=NNC(=O)c2ccccc2)cc1 [Compound 11]
[1]
  ERRα activity (in words): no ERRα activity; also recorded: inactive
[2]
  ERRγ activity (in words): activity was regained

## O=C(NN=Cc1ccccc1O)c1ccccc1 [Compound 13]
[1]
  ERRα activity (in words): completely inactive
[2]
  ERRγ activity (in words): completely inactive

## O=C(N/N=C/c1ccccc1[N+](=O)[O-])c1ccccc1 [Compound 16, (E)-N’-(2-Nitrobenzylidene)benzohydrazide]
[1]; compared to 14
  fold more potent toward ERRα than 14: ≈ 17 fold
[1]; compared to 15
  fold increase in potency toward ERRα compared to 15: > 6 fold
[2]; from EC50 values
  selectivity toward ERRγ over ERRα: 1.6 fold
[3]
  PDK4 transcription: potently upregulated
  expression of CPT1α: significantly increased the expression

## O=C(NN=Cc1ccccc1)c1ccccc1O [Compound 19]
[1]
  ERRα activity (in words): moderately potent
[2]
  ERRγ activity (in words): moderately potent

## O=C(NN=Cc1ccccc1)c1ccc(Br)cc1 [Compound 21]
[1]
  ERRα activity (in words): completely lost ERRα activity; also recorded: inactive
[2]
  ERRγ activity (in words): moderate ERRγ activity; also recorded: very weak

## Cc1ccccc1C(=O)NN=Cc1ccccc1 [Compound 23]
[1]
  ERRα activity (in words): no activity

## Cc1ccc(C(=O)N/N=C/c2ccccc2)cc1 [Compound 24, (E)-N’-Benzylidene-4-methylbenzohydrazide]
[3]
  PDK4 transcription: potently upregulated
  mRNA levels of PGC-1α: increase the mRNA levels
  mRNA levels of PGC-1β: increase the mRNA levels
[4]
  EC50: 162 nM
[5]
  Cell viability / signs of toxicity: No signs of toxicity; also recorded: did not show signs of toxicity

## O=C(N/N=C/c1ccccc1O)c1ccccc1O [Compound 27, (E)-2-Hydroxy-N’-(2-hydroxybenzylidene)benzohydrazide]
[1]
  EC50: 378 nM
[1]; from EC50 values
  activity toward ERRα, folds higher than ERRβ: ≈ 2 folds
  selectivity toward ERRα over ERRγ: > 4 fold
[2]
  EC50: 1650 nM
[4]
  EC50: 772 nM
[5]
  Cell viability / signs of toxicity: No signs of toxicity; also recorded: did not show signs of toxicity

## Cc1ccccc1C(=O)N/N=C/c1ccccc1O [Compound 29, (E)-N’-(2-Hydroxybenzylidene)-2-methylbenzohydrazide]
[1]
  EC50: 453 nM
[2]
  EC50: 254 nM
[4]
  EC50: 583 nM
[5]
  Cell viability / signs of toxicity: No signs of toxicity; also recorded: did not show signs of toxicity

## O=C(NN=Cc1ccccc1O)c1ccc(Cl)cc1 [Compound 31]
[1]
  ERRα activity (in words): weak activity
[2]
  ERRγ activity (in words): weak activity

## Cc1ccc(C(=O)N/N=C/c2ccccc2O)cc1 [Compound 33, (E)-N’-(2-Hydroxybenzylidene)-4-methylbenzohydrazide]
[1]
  EC50: 483 nM
[2]
  EC50: 235 nM
[4]
  EC50: 123 nM

## O=C(N/N=C/c1ccccc1[N+](=O)[O-])c1ccccc1 [Compound 34]
[1]
  ERRα activity (in words): completely inactive
[2]
  ERRγ activity (in words): completely inactive

## COc1ccc(/C=N/NC(=O)c2ccc(Br)cc2)cc1 [Compound 35, (E)-4-Bromo-N’-(4-methoxybenzylidene)benzohydrazide]
[1]
  EC50: 540 nM
[2]
  EC50: 398 nM
[3]
  PDK4 transcription: potently upregulated
  mRNA levels of PGC-1α: increased the mRNA levels

## O=C(N/N=C/c1ccccc1O)c1ccccc1O [Compound 36]
[2]
  ERRγ activity (in words): inactive

## O=C(N/N=C/c1ccccc1[N+](=O)[O-])c1ccc([N+](=O)[O-])cc1 [Compound 38, (E)-4-Nitro-N’-(2-nitrobenzylidene)benzohydrazide]
[1]
  EC50: 646 nM
[1]; compared to 16
  fold decrease in potency against ERRα: ≈ 1.5 fold
[2]
  EC50: 260 nM

## O=C(N/N=C/c1cccs1)c1ccccc1 [Compound 42, (E)-N’-(Thiophen-2-ylmethylene)benzohydrazide]
[1]
  ERRα activity (in words): weak agonistic effect
[2]
  ERRγ activity (in words): weak agonistic effect
[3]
  PDK4 transcription: potently upregulated
  mRNA levels of PGC-1α: increase the mRNA levels
  mRNA levels of PGC-1β: increase the mRNA levels
[4]
  EC50: 1190 nM
[4]; from EC50 values
  activity toward ERRβ, folds higher than ERRα: 1.8 folds
[5]
  Cell viability / signs of toxicity: No signs of toxicity; also recorded: did not show signs of toxicity

## O=C(NN=Cc1ccnc2ccccc12)c1ccccc1 [Compound 46, quinolin-4-ylmethylene benzohydrazide]
[1]
  IC50: 4580 nM

## CC(C)c1ccc(/C=N/NC(=O)c2ccc(O)cc2)cc1 [GSK4716 (6)]
[1]
  ERRα activity (in words): very weak activity
[6]
  reported activity on ERRβ: agonist
[7]
  reported activity on ERRγ: agonist
[8]
  reported activity on ERRα: no observed activity
[4]; read-out: ERRβ EC50, agonism, co-transfection luciferase reporter
  EC50: 280 nM
